Shown is part of a subset that was picked to be rich in hits.
H69AR growth 86K = proliferation blockers of H69AR lung cancer cells, primary screen, cell-based, human, 86K library; H69AR lung tumor viability, ATP luminescence, 72 h; hits give low values; viability, % at 10 µM; actives 6% (n = 85,000);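 active = viability at or below 40%; inactive = viability above 40%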;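 note: multidrug resistant small cell line overexpressing MRP-1 efflux transporter; 100% = mean luminescence of untreated control wells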
PTEN del growth = growth suppression of PTEN-null HCT116, primary screen, cell-based, CellTiter-Glo | viability, % at 10 µM | HCT116 PTEN-null viability, 60 h; hits give low values | AID 827, 2007 | actives 1.2% (n = 140,000);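 active = viability at or below a set limit, 4 SD under the median of all tested compounds, cut at about 3.7% in these data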;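 note: PTEN knockout HCT116 line with beta catenin targeted HCT116 as companion control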
Lung fibro prol = antiproliferative effect on LL 47 fibroblasts – human, LL 47 cells, CellTiter-Glo luminescence, primary screen; LL 47 human lung fibroblast viability, ATP luminescence; hits give low values; viability, % at 10 µM; actives 1.1% (n = 85,000);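 active = viability at or below 50% in the single dose screen; inactive = viability above 50%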;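 note: compound exposure lasted 72 h before the ATP readout; 100% = median luminescence of untreated cell-only wells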
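Material: Human LL 47 lung fibroblast cells | Input: 1,150 cells/well | Buffer or medium: IMEM plus 15% FBS | Compound dosing: 0.1% DMSO in all compound wells | Times: Overnight cell rest, 72 h compound treatment at 37 °C | Signal: CellTiter-Glo luminescence measuring cellular ATP | Measure: % viability versus median cells-only luminescence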
HCT116 bCat-KO = primary screen for growth suppressors in beta-catenin knockout HCT116 cells (colon tumor, human); HCT116 beta-catenin knockout viability, CellTiter-Glo, 60 h; hits give low values; viability, % at 10 µM; actives 1.5% (n = 140,000);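 active = viability at or under a set limit, the compound median less 4 SD, cut at about 6% in these data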;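 note: 0% = Hyamine 1622 control at 20 µM and 100% = untreated cell control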
Phagocytosis inh = inhibitors of macrophage phagocytosis, primary screen, imaging, J774A.1 cells, IgG beads; J774A.1 macrophage IgG-bead phagocytosis; inhibition, % at 5 µM; actives 0.07% (n = 110,000); AID 1029, 2008;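 active = inhibition above the mean of the plate negative controls plus 5 SD, cut at about 13% in these data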;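 note: phagocytic index as fraction of beads internalized from green versus red external bead signal; plate controls were DMSO negative control for no effect and cytochalasin-D positive control for full effect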
HUVEC prolif 384 = inhibitors of HUVEC proliferation, primary screen, cell-based, 384-well; CellTiter-Glo luminescence, 72 h; hits give low values; viability, % at 10 µM (by protocol); actives 1.1% (n = 86,000); AID 648, 2007;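 active = viability at or below 30%; inactive = viability above 30%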;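 note: 100% = median luminescence of DMSO-only cell control wells on each plate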
An asterisk follows results filed as active; nt = not tested or not shown.

SMILES	H69AR growth 86K	PTEN del growth	Lung fibro prol	HCT116 bCat-KO	Phagocytosis inh	HUVEC prolif 384
COc1ccccc1NS(=O)(=O)c1cc(NC(=O)Nc2ccccc2)ccc1N1CCCCC1	nt	46	nt	64	-5	nt
COc1cccc(C(=O)Oc2ccccc2/C=C\C(=O)c2cc3ccccc3o2)c1	nt	1.1*	nt	2.2*	-1	nt
Cc1cc2nc(NC3=NCN(Cc4ccc5c(c4)OCO5)CN3)nc(C)c2cc1C	23*	nt	49*	nt	0	33
Cn1c(=O)c2c(nc(N3CCN(Cc4ccccc4)CC3)n2CCCc2ccccc2)n(C)c1=O	74	45	89	52	-1	67
COCCn1cnnc1SCC(=O)c1ccc(S(=O)(=O)N2CCCC2)cc1	100	94	104	93	0	102
CCc1ccc2[nH]c(=O)c(CN(Cc3ccc4c(c3)OCO4)Cc3nnnn3C3CCCC3)cc2c1	4.8*	27	89	40	5	62
CCCCOP(=O)(OCCCC)C1(NS(=O)(=O)c2ccccc2)C=CC(=O)c2ccccc21 (centres undefined)	12*	67	86	87	-2	34
Cc1ccc(N=C(NO)c2nonc2N)cc1	101	93	100	108	nt	89
Cc1ccc(-c2cc(C(=O)N3CCOCC3)c3ccccc3n2)cc1	82	84	93	99	-1	97
CCC(=O)N1CCN(c2ccc(NC(=O)c3cc4ccccc4o3)cc2Cl)CC1	10*	3.1*	42*	2.5*	-1	2.9*
N#C/C(=C\c1ccc(Cl)s1)C(=O)N1CCN(c2ccccc2)CC1	nt	100	nt	101	nt	nt
CCOC(=O)c1ccc(Nc2ncnc3ccc(C)cc23)cc1	84	89	115	90	0	61
Cc1cc(=O)oc2cc(NC(=O)C3COc4ccccc4O3)ccc12 (centres undefined)	39*	76	74	92	0	91
COc1ccc(CC(=O)Nc2cccc(-c3nnc(-c4ccc(C)cc4)o3)c2)cc1OC	nt	18	nt	14	nt	nt
Cc1ccnc(SCC(=O)Nc2sc3c(c2C#N)CCCC3)n1	90	34	89	30	-1	66
CC1(C)Cc2ccccc2C(NNC(=O)c2ccccn2)=N1	30*	6	46*	9	nt	85
CCCCn1nnnc1NCc1cccc(OC)c1OC	nt	99	94	99	-1	90
CC(=O)c1ccc(OCC(O)CN2CCN(CCN3C(=O)c4cccc5cccc(c45)C3=O)CC2)cc1 (centres undefined)	nt	37	nt	35	-3	nt
COc1cc(NS(=O)(=O)c2ccc(C)cc2)c2ncccc2c1	4.0*	2.3*	9.1*	3.6*	nt	19
CCN(CC(=O)Nc1cc(C)nn1-c1nc(C)cc(C)n1)Cc1ccccc1	14*	52	73	56	-1	51
CCn1c(Sc2ccc(N)cc2Cl)nc2ccccc21	34*	58	94	69	-5	108
Cc1ccc(OCC(=O)Nc2cc(S(=O)(=O)N3CCCCC3)ccc2C)c([N+](=O)[O-])n1	nt	88	nt	93	3	nt
Cc1cccc(-c2nnc3n2N=C(c2ccccc2Br)CS3)c1	46	25	91	17	-2	97
CCOC(=O)N1CCC(n2c(SCC(=O)N3CCC(C)CC3)nc3ccccc3c2=O)CC1	30*	53	105	43	-1	88
CCOC(=O)c1[nH]c(C)c(C(=O)Nc2ccc(Cl)cc2)c1C	91	94	102	90	0	101
Cc1c(O)ccc2c3c(c(=O)oc12)CCCC3	83	105	99	112	2	74
COc1ccccc1-c1nnc(SCC(=O)NCc2c(C)c(Cl)cc(C(C)C)c2O)o1	nt	44	105	56	1	75
COc1cc2c3c(c1)-c1c(sn(-c4cc(OC)ccc4OC)c1=S)C(C)(C)N3C(=O)C2=O	3.9*	1.2*	101	2.4*	nt	51
Cc1ccc(C2=Nc3ccccc3NC(C)(c3ccc(C)o3)C2)o1 (centres undefined)	38*	88	86	75	0	85

Source: PubChem (several laboratories)
